Measurements published in ChEMBL document CHEMBL4130552, “Design, synthesis and biological evaluation of novel benzimidazole amidines as potent multi-target inhibitors for the treatment of non-small cell lung cancer” (Eur J Med Chem, 2018).
Activity calls are given as the source filed them. No cut-off for these calls is given here.

What was measured:
WI-38 = test: Antiproliferative activity against human WI38 cells after 72 hrs by MTT assay; assay type: cell-based; conditions: WI-38, 72 h
Procedure, shortened: (§1)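 Cells seeded at 5000/well on day 0 in medium with 10% FBS, 2 mM L-glutamine, penicillin/streptomycin, 37 °C, 5% CO2. Compounds added at five 10-fold dilutions with DMSO ≤0.1%, then 72 h exposure. MTT absorbance converted to percentage growth versus untreated wells. IC50 by linear regression between bracketing concentrations. Quadruplicate points, three independent experiments.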

A549 [1] = test: Antiproliferative activity against human A549 cells after 72 hrs by MTT assay; assay type: functional, cell-based; conditions: A549, 72 h; procedure, shortened: as §1
HeLa = test: Antiproliferative activity against human HeLa cells after 72 hrs by MTT assay; assay type: functional, cell-based; procedure, shortened: as §1
SW-620 = test: Antiproliferative activity against human SW620 cells after 72 hrs by MTT assay; assay type: functional, cell-based; conditions: SW-620, 72 h; procedure, shortened: as §1
CFPAC-1 = test: Antiproliferative activity against human CFPAC-1 cells after 72 hrs by MTT assay; assay type: functional, cell-based; conditions: CFPAC-1, 72 h; procedure, shortened: as §1
A549 [2] = test: Induction of apoptosis in human A549 cells assessed as viable cells at 2 times antiproliferative IC50 after 48 hrs by Annexin V-FITC/propidium iodide staining based fluorescence microscopic method (reference value: 99.48%); assay type: functional
A549 [3] = test: Downregulation of TGM2 protein expression in human A549 cells at 2 times antiproliferative IC50 after 48 hrs by Western blot method; assay type: functional, cell-based
Procedure, shortened: (§2)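 Lysis in RIPA buffer (20 mM Tris-HCl pH 7.5, 150 mM NaCl, EDTA, EGTA, 1% NP-40, 1% deoxycholate, protease inhibitors). Blocking 1 h in 4% BSA/TBST, primary antibody overnight at 4 °C, HRP secondary 1 h, chemiluminescence. Densitometry normalised to alpha-tubulin; two independent experiments.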

A549 [4] = test: Downregulation of CDK9/CyclinT1 protein expression in human A549 cells at 2 times antiproliferative IC50 after 48 hrs by Western blot method; assay type: functional, cell-based; procedure, shortened: as §2
A549 [5] = test: Downregulation of PDE5 protein expression in human A549 cells at 2 times antiproliferative IC50 after 48 hrs by Western blot method; assay type: functional, cell-based; procedure, shortened: as §2
A549 [6] = test: Induction of apoptosis in human A549 cells assessed as early apoptotic cells at 2 times antiproliferative IC50 after 48 hrs by Annexin V-FITC/propidium iodide staining based fluorescence microscopic method (reference value: 0.52%); assay type: functional
MAP kinase p38 = MAP kinase p38 (Homo sapiens, UniProt O15264+Q15759+Q16539+P53778); test: Inhibition of p38 phosphorylation at Thr180/Tyr182 residues in human A549 cells at 2 times antiproliferative IC50 after 48 hrs by Western blot method; assay type: cell-based; procedure, shortened: as §2
A549 [7] = test: Induction of apoptosis in human A549 cells assessed as late apoptotic cells at 2 times antiproliferative IC50 after 48 hrs by Annexin V-FITC/propidium iodide staining based fluorescence microscopic method (reference value: 0%); assay type: functional
A549 [8] = test: Induction of apoptosis in human A549 cells assessed as necrotic cells at 2 times antiproliferative IC50 after 48 hrs by Annexin V-FITC/propidium iodide staining based fluorescence microscopic method (reference value: 0%); assay type: functional
[9] = molecular target: Cellular tumor antigen p53 (Homo sapiens) (UniProt P04637); test: Inhibition of p53 phosphorylation at Ser-15 residue in human A549 cells at 2 times antiproliferative IC50 after 48 hrs by Western blot method; assay type: cell-based; procedure, shortened: as §2
Chain of Cellular tumor antigen p53 (Homo sapiens) (P04637 whole entry, looked up): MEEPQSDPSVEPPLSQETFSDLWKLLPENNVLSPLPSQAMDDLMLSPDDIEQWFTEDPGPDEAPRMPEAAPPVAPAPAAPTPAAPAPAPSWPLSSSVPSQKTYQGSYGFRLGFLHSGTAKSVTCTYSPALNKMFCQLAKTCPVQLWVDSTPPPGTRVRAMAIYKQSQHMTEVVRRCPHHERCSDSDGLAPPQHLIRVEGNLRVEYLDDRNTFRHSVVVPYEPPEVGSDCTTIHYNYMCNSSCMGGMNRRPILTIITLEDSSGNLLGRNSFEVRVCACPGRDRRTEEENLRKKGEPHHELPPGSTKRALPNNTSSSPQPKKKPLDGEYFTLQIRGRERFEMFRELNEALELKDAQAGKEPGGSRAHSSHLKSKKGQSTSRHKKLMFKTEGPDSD

SMILES | IC50 (WI-38) [µM] | IC50 (A549 [1]) [µM] | IC50 (HeLa) [µM] | IC50 (SW-620) [µM] | IC50 (CFPAC-1) [µM] | Activity (A549 [2]) [%] | Activity (A549 [3]) | Activity (A549 [4]) | Activity (A549 [5]) | Activity (A549 [6]) [%] | inhibition (MAP kinase p38) | Activity (A549 [7]) [%] | Activity (A549 [8]) [%] | inhibition [9]
Clc1ccc(-n2cc(-c3nc4cc(C5=NCCN5)ccc4[nH]3)nn2)cc1 | 2.72 | 3.86 | 0.69 | 1.67 | 0.83 |  |  |  |  |  |  |  |  | 
O=c1[nH]cc(F)c(=O)[nH]1 [FLUOROURACIL] |  | 2.8 |  |  |  |  |  |  |  |  |  |  |  | 
Cl.c1ccc(Cn2cc(COc3ccc(-c4nc5cc(C6=NCCN6)ccc5[nH]4)cc3)nn2)cc1 | 6.89 | 0.07 | 6.67 | 28.1 | 29.2 | 49.71 | Active | Active | Active | 27.49 | Active | 16.37 | 6.43 | Active
N=C(N)c1ccc2[nH]c(-c3ccc(OCc4cn(-c5ccc(F)cc5)nn4)cc3)nc2c1 | 0.7 | 81 | 7.39 | 37.9 | > 100 |  |  |  |  |  |  |  |  | 
Clc1ccc(-n2cc(COc3ccc(-c4nc5cc(C6=NCCN6)ccc5[nH]4)cc3)nn2)cc1 | 2.24 | 0.06 | 0.22 | 3.65 | 16.9 |  |  |  |  |  |  |  |  | 
Clc1ccc(-n2cc(COc3ccc(-c4nc5ccccc5[nH]4)cc3)nn2)cc1 | 1.11 | 7.96 | > 100 | 99.3 | > 100 |  |  |  |  |  |  |  |  | 
CC(C)NC(=N)c1ccc2[nH]c(-c3cn(-c4ccc(Cl)cc4)nn3)nc2c1 | 6.85 | 27.1 | 0.85 | 32.5 | 16 |  |  |  |  |  |  |  |  | 
CC(C)NC(=N)c1ccc2[nH]c(-c3ccc(OCc4cn(-c5ccc(I)cc5)nn4)cc3)nc2c1 | 0.2 | 0.08 | 0.51 | 0.69 | 5.13 |  |  |  |  |  |  |  |  | 
CC(C)NC(=N)c1ccc2[nH]c(-c3ccc(OCc4cn(Cc5ccccc5)nn4)cc3)nc2c1 | 65.4 | 6.18 | 8.8 | 58.6 | > 100 |  |  |  |  |  |  |  |  | 
Ic1ccc(-n2cc(COc3ccc(-c4nc5cc(C6=NCCN6)ccc5[nH]4)cc3)nn2)cc1 | 0.22 | > 100 | 0.42 | 0.37 | 0.86 |  |  |  |  |  |  |  |  | 
N=C(N)c1ccc2[nH]c(-c3ccc(OCc4cn(Cc5ccccc5)nn4)cc3)nc2c1 | 0.89 | 9.47 | 13.7 | 30.9 | 34.4 |  |  |  |  |  |  |  |  | 
Clc1ccc(-n2cc(COc3ccc(-c4nc5ccc(Cl)cc5[nH]4)cc3)nn2)cc1 | 1.52 | 2.91 | 3.54 | 4.28 | 3.74 |  |  |  |  |  |  |  |  | 
Fc1ccc(-n2cc(COc3ccc(-c4nc5cc(C6=NCCN6)ccc5[nH]4)cc3)nn2)cc1 | 0.09 | > 100 | 0.98 | 2.31 | > 100 |  |  |  |  |  |  |  |  | 
CC(C)NC(=N)c1ccc2[nH]c(-c3ccc(OCc4cn(-c5ccc(Cl)cc5)nn4)cc3)nc2c1.Cl | 8.04 | 0.05 | 17.5 | 48.7 | > 100 | 28.89 | inactive | inactive | inactive | 28.33 | Active | 40 | 2.78 | Active
